Here are results for two compounds from ChEMBL document CHEMBL2203253, “An ecofriendly synthesis and DNA binding interaction study of some pyrazolo [1,5-a]pyrimidines derivatives” (Bioorg Med Chem Lett, 2012).

What all share (type): nucleic-acid assay
Holding throughout (settings): Bos taurus

Experiment [1] deals with Nucleic Acid. In words: Binding affinity to calf thymus DNA assessed as intrinsic binding constant by UV-visible absorption spectroscopy. The method in brief:
(§1)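 CT-DNA checked for purity by A260/A280; concentration per nucleotide from extinction coefficient at 260 nm (6600 M-1 cm-1). Compound held constant at 30 μM in 50% DMSO/phosphate buffer, pH 7.2 (5 mM in one passage, 0.2 M in another). DNA titrated from 0 to 100 μM, spectra recorded after each addition once equilibrated.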

The test system of experiment [2] is Nucleic Acid. In words: Binding affinity to calf thymus DNA assessed as increase in viscosity of short, rod-like DNA at compound to DNA ratio of 0.2 to 1.4 by viscometer. The method in brief: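 Viscometer titration of CT-DNA solution (496.2 μmol/L) in phosphate buffer pH 7.2 with increasing compound concentrations. Flow time measured at 25 °C in an Ostwald viscometer, with the same method for each compound.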

The test system of experiment [3] is Nucleic Acid. Description: Binding affinity to calf thymus DNA assessed as hypochromicity at 30 uM by UV-visible absorption spectroscopy. The method in brief:
as §1

The test system of experiment [4] is Nucleic Acid. In words: Binding affinity to calf thymus DNA assessed as melting temperature at 5 to 10 uM by thermal denaturation analysis. The method in brief: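 Thermal melting of CT-DNA (50 μM) in phosphate buffer pH 7.2, with and without compound (5–10 μM). Absorbance at 260 nm followed across temperatures. Tm taken as the point of 50% strand separation, with curve width from the 10–90% absorbance rise.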

The test system of experiment [5] is Nucleic Acid. In words: Binding affinity to calf thymus DNA assessed as bathochromic shift at 30 uM by UV-visible absorption spectroscopy. The method in brief: as §1

Active and inactive are the calls of the source. The rule behind the calls is not given here.

As for `CCCCc1nc(Cl)c([C@@H]2[C@H]3C(C)=NN(c4ccccc4)C3=Nc3c(/N=N/c4ccc(Cl)cc4)c(N)nn32)[nH]1`, in the experiment with Nucleic Acid [1], the Kb came to 5.7 ×10⁵ /M. For the same compound, the outcome with Nucleic Acid [2], with Nucleic Acid [3] and in the experiment on Nucleic Acid [5] was Active. Besides, the Tm (in general, the temperature at the midpoint of the melting transition) in the experiment with Nucleic Acid [4] was found to be 82 °C.
For `CCCCc1nc(Cl)c(/C=C2/C(=O)N(c3ccccc3)N=C2C)[nH]1`, the Kb in the experiment with Nucleic Acid [1] was found to be 5.21 ×10⁵ /M. Moreover, the result in the experiment with Nucleic Acid [2], in the experiment with Nucleic Acid [3] and with Nucleic Acid [5] was Active. Moreover, the Tm in the experiment on Nucleic Acid [4] came to 80 °C.
